The text below walks through data of the RNAGym collection of RNA variant scans (doi:10.1126/science.aae0568).

Variants at the floor of the assay were thinned out.

The chains are these.
B1: tRNA (parent)
chain: GUUCCGUUGGCGUAAUGGUAACGCGUCUCCCUCCUAAGGAGAAGACUGCGGGUUCGAGUCCCGUACGGAACG

The data set covers variants of B1. Description: yeast fitness relative to wild type (ratio to wild type); higher = fitter; tRNA-Arg(CCU), competitive growth, 37 C, YPD. The gist of the method:
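A pool of Saccharomyces cerevisiae strains, each with a tRNA-Arg(CCU) gene variant at the native genomic locus, was competed in YPD at 37°C for 24 hours across six parallel replicates. The variants had been chemically synthesised at a 3% per-site mutation rate over 69 sites, and gene amplicons before and after competition were read by 100-nucleotide paired-end sequencing. Darwinian fitness relative to wild type rested on changes in genotype frequencies. Genotypes required ≥ 100 starting reads, and estimates < 0.5 were set to 0.5.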
A15U G17A C46U C62U: the yeast fitness is 0.865.
As to A15U C27U U28G C33U, the yeast fitness was at most 0.5.
Regarding A15G A20U G68A, the yeast fitness was 0.545.
On to A15U A21C G39C U54A, for which the yeast fitness was at most 0.5.
As for A15U U19G, the yeast fitness was determined as 0.631.
In the case of A15G U64G A69C, the yeast fitness came out at 0.564.
Turning to A15U C24U C27U, the yeast fitness is at most 0.5.
For A15G C33U G50A the value was at most 0.5.
A15G U26A C66A: the yeast fitness was at most 0.5.
The result for U16A A21U C30A G38A C55A A65C reads at most 0.5; that for A15U G44C, 0.727; that for A15U C30G C61U G68A, at most 0.5.
Turning to A15U C60G C61U G68A, the yeast fitness is at most 0.5.
Regarding A15C C34G A37U C46G A69U, the yeast fitness was at most 0.5.
Take A15C A21U G39A: the yeast fitness was at most 0.5.
Turning to A15G G44C G68U, the yeast fitness is at most 0.5.
The result for U16A A42U U53A reads at most 0.5; that for A15U G18C, 0.589; that for A15U C24U A37U U54G, at most 0.5.
The result for A15G A43U C60G reads at most 0.5.
The result for A15U C34U A57U C60U reads 0.725.
A15G A42U: the yeast fitness was 0.971.
The result for A15C A40U reads 0.833; that for A15C G50A C55U C61G, 0.804.
For A15U U16G U35A U59A the value was at most 0.5; for A15U C31U C33U G67A, 0.642.
For A15C U47G G68U the value was at most 0.5.
With A15G U47C G68C, the yeast fitness is at most 0.5.
For A15G U16G G39A A45C C61A, the yeast fitness is at most 0.5.
On to A15U C29A C34G U59A A69C, for which the yeast fitness was at most 0.5.
The result for U16A A36G G51A reads at most 0.5; that for A15U A42G, 0.746.
As to A15C G23C C60U, the yeast fitness is at most 0.5.
For the variant A15U G18A C33G A42C, the yeast fitness is at most 0.5.
On to A15G C34U A40U A69C, for which the yeast fitness is at most 0.5.
The result for A15G C30G G39C reads at most 0.5; that for A15G C24A C34G A65U, at most 0.5; that for A15C C22A C31A G38C G58C, 0.542.
For the variant A15C C27U G63A, the yeast fitness is at most 0.5.
The result for A15C G17A G38C C62U reads at most 0.5; that for A15U G18C C34G A42G G52C, 0.575.
In the case of A15C C31A U59C G63A A69G, the yeast fitness was at most 0.5.
As for A15G C30A G48C, the yeast fitness was at most 0.5.
The result for A15G G17A U19A U32G reads at most 0.5; that for A15U G63A A69C, 0.539.
Regarding A15U G25C G68A, the yeast fitness was at most 0.5.
Turning to A15C C27U C62U, the yeast fitness was at most 0.5.
For A15G A36G A37G the value was 0.624.
For the variant A15C G17A A57C, the yeast fitness was determined as 0.527.
The result for A15G C24A U64C reads at most 0.5; that for A15G G48A C62U, 1.03; that for A15C G51C C61U, at most 0.5.
The result for A15G A42U A57C reads 0.532; that for A15C C46U G51A C66A, at most 0.5.
A15U A21C C29U C30A G38A: the yeast fitness is at most 0.5.
For A15C C31G the value was 0.632.
In the case of A15U C31U A70G, the yeast fitness stood at 0.629.
For A15G U28C U35A G38A C46G C62U G67U the value was at most 0.5; for A15C G52A A57U C60U A65G G68A, at most 0.5.
As for A15G G18A U54A, the yeast fitness is at most 0.5.
In the case of A15C G25A A65C, the yeast fitness was determined as 0.711.
Take A15U A21U: the yeast fitness turned out to be 0.708.
The result for A15C U59A C61A reads 0.698; that for A15U C29A C55A, at most 0.5.
Consider A15U U19A A20G A40U A43U C60G C62U A65G, for which the yeast fitness was at most 0.5.
The result for A15U A36U C60G reads at most 0.5.
Consider A15U G18C A21G U59A C61G, for which the yeast fitness was at most 0.5.
In the case of A15G C61A A69U, the yeast fitness stood at 0.643.
Turning to A15C U35C U47C, the yeast fitness is at most 0.5.
For the variant A15U U32A G50A G51A G56C C61G, the yeast fitness worked out at 0.538.
A15C U47A G52C: the yeast fitness was found to be 0.539.
Take A15C A21U C62U: the yeast fitness worked out at 0.53.
On to A15G G56A C62U A70C, for which the yeast fitness worked out at 0.543.
As to A15U A20C C46G G50C C61G, the yeast fitness stood at 0.604.
The result for U16A A37G G39A C49A G50A G68C reads 0.531; that for A15C G39A G67A, at most 0.5.
The result for U16A A20U C24G C33G reads at most 0.5.
Consider A15C C22A G25C U28A A36U A57C A65C G68C, for which the yeast fitness is 0.568.
Regarding A15G C60G A69C, the yeast fitness was determined as 0.585.
On to A15G C30U C55U, for which the yeast fitness is at most 0.5.
For A15C G18A U19G G58C the value was at most 0.5; for A15G U35G A43G C66U, at most 0.5.
For A15C U47A the value was 1.09; for A15G G18C, 0.7.
For A15U C60G G67A the value was at most 0.5; for A15C G39A U64C A65G, at most 0.5.
Take A15C C22G A43C G52C: the yeast fitness is at most 0.5.
Take A15G G38A A40C G41C C49U: the yeast fitness was 0.597.
A15C C31A U35C A45U: the yeast fitness is at most 0.5.
Regarding A15G G23C G44A, the yeast fitness was at most 0.5.
The result for A15C A36U A65C reads 0.54; that for A15G C49A G56A, 0.506.
In the case of A15C G25C C29U U35C A43U A69U, the yeast fitness was at most 0.5.
The result for A15G A36C reads 0.515.
A15C A43U G67A: the yeast fitness was found to be 0.535.
As to A15G A20C C62G, the yeast fitness turned out to be 0.731.
For A15C C30A the value was 0.666; for A15G G63A, 0.926.
On to A15C G17A U54C C55G, for which the yeast fitness is at most 0.5.
The result for A15C A43G C46A G68A reads at most 0.5.
The result for A15C G56A G67A reads 0.61; that for A15G A40U, 0.767.
With A15U C24A C34G G39U A65G, the yeast fitness was 0.651.
As to A15G U28C C30U A36C A45U G50C, the yeast fitness is at most 0.5.
The result for A15U C46A C61G A69G reads at most 0.5; that for A15U U28A C46A, 0.507.
For A15U A42C G48A G50C the value was at most 0.5; for A15U C29U C33U, at most 0.5.
With A15C C31U C62G U64G A65G G67C, the yeast fitness is at most 0.5.
For A15G G25A A37G A70C the value was 0.522; for A15G C29A G58C, 0.503.
The result for A15U G38C G39A A43C G48A reads at most 0.5.
The result for A15C C31G A40U reads 0.624.
A15G C24G U28A G52C A65C: the yeast fitness was at most 0.5.
For A15C G18A C24G C55A the value was at most 0.5; for A15G U32A, 0.637.
A15U C24G C66U: the yeast fitness was determined as 0.608.
For A15C U47C A69U, the yeast fitness was determined as 0.551.
With A15U C24U G25C A37U A40C U53C G58C, the yeast fitness was at most 0.5.
A15U A40U G52A G68A: the yeast fitness was determined as 0.596.
For A15C U16A A21G U26A C30U the value was at most 0.5; for U16A A37G A40C U47G, at most 0.5.
The result for A15G G39C A69C reads 0.624; that for A15C C55A, 0.562; that for U16A A37C G48C, 0.546.
Take A15C C30A G48C G56C: the yeast fitness is at most 0.5.
A15G A20U C29G A43G G67A: the yeast fitness is at most 0.5.
Consider A15G A42C G52C, for which the yeast fitness is at most 0.5.
Turning to A15G C29A C34G, the yeast fitness is at most 0.5.
Regarding A15U C33G C66U, the yeast fitness was at most 0.5.
The result for A15C C31A C34A G67C reads at most 0.5; that for U16A A37U C55G G56C, at most 0.5.
Regarding A15G A45U A70U, the yeast fitness is 0.692.
The result for A15U C22G U32A C66A reads at most 0.5; that for A15G A21G G39A, 0.649; that for A15U U59C, 0.788.
For A15C A36U C46G G56A C60A C62G C66A the value was at most 0.5; for A15G G58A G68C, 0.596.
For A15G C30U A69U the value was 0.609; for A15G G56A A65C, 0.619; for A15C G52C, 0.575.
Consider A15U U47C C49G C55U A65U, for which the yeast fitness was 0.531.
As for A15U A20G A37C, the yeast fitness is at most 0.5.
The result for A15G G41C G51C C61G reads 0.726; that for A15U G39A, 0.667.
As for A15U A57C A65U, the yeast fitness came to 0.794.
For A15U U16C A40U U59A A70C the value was at most 0.5; for A15C G38A C49A, at most 0.5; for A15G G41A, 0.854.
Take A15C A57C: the yeast fitness is at most 0.5.
For A15C A36U the value was 0.633; for A15C U28C G48C G68U A69U, at most 0.5.
As to A15C U35C C46G, the yeast fitness is 0.67.
Consider A15G U26A A45G C60U C62A, for which the yeast fitness is 0.562.
The result for A15G G58A C62U A69C reads 0.685; that for A15C A20G A65G, at most 0.5.
The result for A15C U26A C31G U32A G63A reads at most 0.5; that for A15C C27U U28A A40U, at most 0.5.
As to A15U C33G A43C G44U, the yeast fitness is at most 0.5.
As for A15G A20C C34U U59G, the yeast fitness amounted to 0.705.
Take A15U C24U G44A: the yeast fitness stood at 0.503.
The result for A15G U35A G48A A57G C62G reads at most 0.5; that for A15U C33G C49A C60G, at most 0.5; that for A15C U47G G52C, at most 0.5.
On to A15C G39A A65G, for which the yeast fitness turned out to be 0.517.
On to A15G G67A A69C, for which the yeast fitness came to 0.767.
The result for A15G C30G C31A C66U reads at most 0.5.
